Molecules are shown by their SMILES. Converted amounts (≈) assume the structure as drawn. The source made the active and inactive calls. The calls are words filed in the database; no cut-off is given here.

The subject of assay [1] is A549. Put plainly: Cytotoxicity against human A549 cells after 3 days by SRB assay. The assay is classed as functional, cell-based. The note with it: A549, 72 h. The gist of the method: (§1)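 Cells kept in RPMI-1640 with 25 mM HEPES, 0.25% sodium bicarbonate, 10% FBS and 100 µg/mL kanamycin. Freshly trypsinized cells seeded at 1500-7500 per well with compound diluted from DMSO stock. After 3 days, attached cells fixed with cold 50% TCA, stained with 0.4% SRB, and bound dye solubilized. Absorbance read at 562 nm. IC50 = 50% reduction relative to untreated cells. Below 50% inhibition at 20 mcg/mL, percent inhibition reported.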
On the technique in general: The SRB assay estimates cell density from bound dye.

For assay [2], the system named is MCF7. In words: Cytotoxicity against human MCF7 cells after 3 days by SRB assay. The assay is classed as functional, cell-based. The note with it: MCF7, 72 h. The gist of the method: as §1
Assay [3] deals with A549. In words: Cytotoxicity against human A549 cells at 20 mcg/mL after 3 days by SRB assay. Format: functional. The note with it: for inhibition at 20 µg/mL: A549, 72 h. The gist of the method: as §1
In assay [4] the test system is MCF7. Put plainly: Cytotoxicity against human MCF7 cells at 20 mcg/mL after 3 days by SRB assay. The assay is classed as functional. The note with it: for inhibition at 20 µg/mL: MCF7, 72 h. The gist of the method: as §1

`CC(C)=CC[C@H]1C[C@]2(CC=C(C)C)C(=O)C(C(=O)c3ccccc3)=C(O)[C@](CC=C(C)C)(C2=O)C1(C)C`: the IC50 came to 13.7 µg/mL (≈ 27.3 µM) in the assay with A549 [1] and 10 µg/mL (≈ 19.9 µM) in the assay with MCF7 [2].
Regarding `O=c1c2cc(O)ccc2oc2cccc(O)c12`, the figures for the IC50 in the assay with A549 [1] and in the assay with MCF7 [2] were 14.5 µg/mL (≈ 63.5 µM) and 19.5 µg/mL (≈ 85.5 µM), respectively.
On the same counts, the results for `O=c1c2ccc(O)c(O)c2oc2cc(O)cc(O)c12` are 10 µg/mL (≈ 38.4 µM) and 9.3 µg/mL (≈ 35.7 µM).
For `COc1ccc(O)c2c(=O)c3cc(O)ccc3oc12`, the concentration for half-maximal inhibition (IC50) with A549 [1] came to 8.5 µg/mL (≈ 32.9 µM); in the assay with MCF7 [2], 15.2 µg/mL (≈ 58.9 µM).
Take `O=c1c(-c2c(O)cc(O)c3c(=O)cc(-c4ccc(O)cc4)oc23)c(-c2ccc(O)cc2)oc2cc(O)cc(O)c12`: the IC50 in the assay with A549 [1] and with MCF7 [2] was over 20 µg/mL throughout. For the same molecule, the inhibition at 20 µg/mL turned out to be 27% in the assay with A549 [3] and 26% in the assay on MCF7 [4].
Regarding `CC(C)=CCc1c(O)c(O)cc2oc3cc(O)cc(O)c3c(=O)c12`, the IC50 in the assay with A549 [1] turned out to be 18.5 µg/mL (≈ 56.3 µM); with MCF7 [2], 18.4 µg/mL (≈ 56 µM).
On to `O=c1c(O[C@@H]2OC[C@@H](O)[C@@H](O)[C@@H]2O)c(-c2ccc(O)c(O)c2)oc2cc(O)cc(O)c12`, for which the IC50 in the assay with A549 [1] and with MCF7 [2] was over 20 µg/mL in each case. For the same molecule, the values for the inhibition at 20 µg/mL in the assay with A549 [3] and in the assay with MCF7 [4] were 11% and 17%, respectively.
For `O=c1c(O[C@@H]2O[C@@H](CO)[C@H](O)[C@H]2O)c(-c2ccc(O)c(O)c2)oc2cc(O)cc(O)c12`, the outcome with A549 [3] and in the assay with MCF7 [4] was inactive.
Take `O=c1c(O[C@@H]2O[C@H](CO)[C@H](O)[C@H](O)[C@H]2O)c(-c2ccc(O)c(O)c2)oc2cc(O)cc(O)c12`: the result with A549 [3] and in the assay on MCF7 [4] was inactive.
Take `CC(C)=CCC[C@]1(C)[C@@H](CC=C(C)C)C[C@]2(C)C(=O)[C@@]3(CC=C(C)C)O[C@]2(O)[C@]1(C(=O)C(C)C)C3=O` [HYPERIBONE J]: the IC50 in the assay on A549 [1] was over 20 µg/mL; with MCF7 [2], 17.8 µg/mL (≈ 35.7 µM). This molecule also registered an inhibition at 20 µg/mL in the assay with A549 [3] of 49%.
As for `CC(C)=CC[C@@]12C[C@H]3[C@@H](C=C(C)C)[C@@](C(=O)c4ccccc4)(C1=O)C(=O)[C@@](CC=C(C)C)(C2=O)C3(C)C` [HYPERIBONE K], the IC50 was 13.7 µg/mL (≈ 27.4 µM) in the assay on A549 [1] and 10 µg/mL (≈ 20 µM) in the assay on MCF7 [2].
As for `CC(C)=CC[C@H]1C[C@@]2(CC=C(C)C)C(=O)C(C(=O)c3ccccc3)=C(O)[C@](C)(C2=O)C1(C)C` [HYPERIBONE L], the IC50 with A549 [1] was 9.2 µg/mL (≈ 20.5 µM); in the assay with MCF7 [2], 15 µg/mL (≈ 33.4 µM).
As to `CC(C)(O)C1Cc2c(c(O)cc3oc4cc(O)cc(O)c4c(=O)c23)O1` (centres undefined) [HYPERXANTHONE A], the IC50 in the assay with A549 [1] and with MCF7 [2] was over 20 µg/mL in each case. In addition, the inhibition at 20 µg/mL in the assay on A549 [3] is 26%; in the assay on MCF7 [4] it was 27%.
As for `C=C(C)C(O)Cc1c(O)c(O)cc2oc3cc(O)cc(O)c3c(=O)c12` (centres undefined) [HYPERXANTHONE C], the results for the IC50 with A549 [1] and in the assay on MCF7 [2] were 9.3 µg/mL (≈ 27 µM) and 11.2 µg/mL (≈ 32.5 µM), respectively.
With `C=C(C)C(O)Cc1c(O)ccc2oc3cc(O)cc(O)c3c(=O)c12` (centres undefined) [HYPERXANTHONE D], the IC50 with A549 [1] and in the assay on MCF7 [2] was over 20 µg/mL in each case. The inhibition at 20 µg/mL was 43% with A549 [3] and 34% in the assay with MCF7 [4].
Consider `CC1(C)CCc2c(c(O)cc3oc4cc(O)cc(O)c4c(=O)c23)O1` [HYPERXANTHONE E], for which the IC50 was 18.5 µg/mL (≈ 56.3 µM) with A549 [1] and 19.3 µg/mL (≈ 58.8 µM) in the assay on MCF7 [2].
On the same counts, the results for `O=c1cc(-c2ccc(O)c(O)c2)oc2cc(O)cc(O)c12` [LUTEOLIN] are 12.9 µg/mL (≈ 45.1 µM) and 14.3 µg/mL (≈ 50 µM).
The like results for `O=c1c(O)c(-c2cc(O)c(O)c(O)c2)oc2cc(O)cc(O)c12` [MYRICETIN] were, in that order, 14.8 µg/mL (≈ 46.5 µM) and 4.7 µg/mL (≈ 14.8 µM).
As to `C[C@H]1O[C@@H](Oc2c(-c3cc(O)c(O)c(O)c3)oc3cc(O)cc(O)c3c2=O)[C@@H](O)[C@@H](O)[C@@H]1O` [MYRICITRIN], the IC50 was over 20 µg/mL in the assay with A549 [1] and 11.2 µg/mL (≈ 24.1 µM) in the assay with MCF7 [2]. This molecule also gave an inhibition at 20 µg/mL with A549 [3] of 13%.
The like results for `O=c1c(O)c(-c2ccc(O)c(O)c2)oc2cc(O)cc(O)c12` [QUERCETIN] were, in that order, over 20 µg/mL, 19.5 µg/mL (≈ 64.5 µM) and 21%.
Consider `C[C@@H]1O[C@@H](Oc2c(-c3ccc(O)c(O)c3)oc3cc(O)cc(O)c3c2=O)[C@H](O)[C@H](O)[C@H]1O` [QUERCITRIN], for which the IC50 in the assay with A549 [1] and with MCF7 [2] was over 20 µg/mL each time. Besides, the inhibition at 20 µg/mL worked out at 12% in the assay with A549 [3] and 18% with MCF7 [4].
For the molecule `CC1(C)C=Cc2c(c(O)cc3oc4cc(O)cc(O)c4c(=O)c23)O1` [TOXYLOXANTHONE B], the IC50 with A549 [1] and in the assay on MCF7 [2] was over 20 µg/mL each time. Further, the inhibition at 20 µg/mL in the assay with A549 [3] was determined as 28%; in the assay on MCF7 [4], 17%.

A word on the IC50: it is the midpoint of a concentration-inhibition curve. Low values mean inhibition by little substance, high ones a need for much substance. For orientation: inhibition means the relative decrease from the control value, in per cent.
